Measurements taken from ChEMBL document CHEMBL4706730, “A Set of Highly Sensitive Sirtuin Fluorescence Probes for Screening Small-Molecular Sirtuin Defatty-Acylase Inhibitors” (ACS Med Chem Lett, 2021).
Active and inactive are the calls of the source. The calls are words filed in the database; no cut-off is given here. Numbered stars: 1 amine (or outer) side, 2 acyl side, 3 side chain; on linkers, the order of the positions; unused ones are H or OH. Square brackets hold non-standard residues; d marks the D form. Peptide text beside a SMILES is read from it. * marks the point of attachment. Lys(thiomyristoyl) = CCCCCCCCCCCCCC(=S)NCCCC[C@H](N)C(=O)O; X1 = O=C(O)c1cc(NC(=S)*)ccc1-c1c2ccc(=O)cc-2oc2cc(O)ccc12; X2 = CN(CCC(=O)*)c1ccc(/N=N/c2ccc([N+](=O)[O-])cc2)cc1; Achc(trans-4) = O=C([C@H]1CC[C@H](N[*:1])CC1)[*:2]; X5 = O=C(Cc1ccc(/N=N/c2ccc(O)cc2)cc1)*

Key:
[1] = target: T1, NAD-dependent protein deacetylase sirtuin-2 (Homo sapiens, UniProt Q8IXJ6); test: (§1) Inhibition of 5-(3-((1r,4r)-4-((5S,8S,11S,14S,17S,20S,29S)-11-((1H-imidazol-4-yl)methyl)-1,33-diamino-5-carbamoyl-17-(4-(4-(4-((4-(dimethylamino)phenyl)diazenyl)phenyl)butanamido)butyl)-8,14-bis(3-guanidinopropyl)-20-methyl-7,10,13,16,19,22,25,28-octaoxo-6,9,12,15,18,21,24,27-octaazatritriacontan-29-ylcarbamoyl)cyclohexyl)thioureido)-2-(6-hydroxy-3-oxo-3H-xanthen-9-yl)benzoic acid binding to SIRT2 (unknown origin) measured after 2 hrs in presence of NAD+ by fluorometric method
T1 sequence (Q8IXJ6 whole entry): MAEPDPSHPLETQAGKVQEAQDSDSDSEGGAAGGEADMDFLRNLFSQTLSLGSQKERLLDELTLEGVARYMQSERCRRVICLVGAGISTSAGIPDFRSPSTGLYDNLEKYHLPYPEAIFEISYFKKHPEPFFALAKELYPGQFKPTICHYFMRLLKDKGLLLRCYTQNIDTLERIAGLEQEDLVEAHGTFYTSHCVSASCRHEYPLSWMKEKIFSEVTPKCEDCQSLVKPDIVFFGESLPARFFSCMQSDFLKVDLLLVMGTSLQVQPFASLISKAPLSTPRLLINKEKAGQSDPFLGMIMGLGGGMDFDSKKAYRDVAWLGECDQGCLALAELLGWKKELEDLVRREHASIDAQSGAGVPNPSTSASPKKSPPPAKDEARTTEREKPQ
In short: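 The second screen used the same SIRT2 one-step FRET probe conditions, validated at 2.92 nM SIRT2. Compounds were tested over a range of concentrations to check dose-dependency, and the IC50 was derived from the dose–response curve.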

[2] = target: T2, NAD-dependent protein deacetylase sirtuin-2 (Homo sapiens) (UniProt Q8IXJ6); test: as §1, with “origin) at 10 uM” for “origin)”, “method relative to control” for “method”
T2 sequence (whole entry): T1 sequence (Q8IXJ6 whole entry)
In short: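 In the primary library screen, 384-well plates held SIRT2 with the Dabcyl-BH/H4K16 one-step FRET probe. Each compound was tested at 10 μM with 0.5% DMSO, and inhibition was taken from the fluorescence signal.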

[3] = target: T3, NAD-dependent protein deacetylase sirtuin-1 (Homo sapiens) (UniProt Q96EB6); test: Binding affinity to SIRT1 (unknown origin) assessed as increase in fluorescence intensity at 2.5 uM measured at 5 mins interval for 1 hr in presence of NAD+ by fluorometric method relative to control
T3 sequence (whole entry): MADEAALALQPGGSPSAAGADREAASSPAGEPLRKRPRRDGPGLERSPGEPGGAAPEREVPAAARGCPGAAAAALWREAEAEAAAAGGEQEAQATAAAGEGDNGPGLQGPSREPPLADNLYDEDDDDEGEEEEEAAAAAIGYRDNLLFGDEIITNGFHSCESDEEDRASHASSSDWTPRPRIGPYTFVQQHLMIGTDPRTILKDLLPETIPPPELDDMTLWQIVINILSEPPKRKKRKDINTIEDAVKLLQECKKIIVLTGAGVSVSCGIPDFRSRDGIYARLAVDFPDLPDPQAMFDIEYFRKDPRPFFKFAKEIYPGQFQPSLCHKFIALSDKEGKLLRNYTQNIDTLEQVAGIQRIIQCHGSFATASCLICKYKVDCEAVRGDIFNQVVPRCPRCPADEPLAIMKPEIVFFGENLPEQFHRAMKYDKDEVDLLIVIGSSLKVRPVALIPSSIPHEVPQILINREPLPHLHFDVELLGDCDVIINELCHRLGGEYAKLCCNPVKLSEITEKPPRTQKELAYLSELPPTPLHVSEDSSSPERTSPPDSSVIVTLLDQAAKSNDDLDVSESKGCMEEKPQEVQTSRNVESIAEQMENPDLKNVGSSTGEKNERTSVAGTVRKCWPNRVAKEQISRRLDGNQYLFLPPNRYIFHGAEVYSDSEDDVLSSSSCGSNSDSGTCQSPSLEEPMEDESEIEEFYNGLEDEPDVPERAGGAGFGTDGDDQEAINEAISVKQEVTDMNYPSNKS
In short: (§2)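 Each FITC/quencher FRET peptide probe was incubated with recombinant SIRT1–7 in 96-well half-area plates at 37 °C for 1 h. The fluorescence increase is reported as a fold change, SIRT(+) signal over SIRT(−) signal, after 1 h.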

[4] = target: T4, NAD-dependent protein deacetylase sirtuin-7 (Homo sapiens) (UniProt Q9NRC8); test: Binding affinity to SIRT7 (unknown origin) assessed as increase in fluorescence intensity at 2.5 uM measured at 5 mins interval for 1 hr in presence of NAD+ by fluorometric method relative to control; in short: as §2
T4 sequence (whole entry): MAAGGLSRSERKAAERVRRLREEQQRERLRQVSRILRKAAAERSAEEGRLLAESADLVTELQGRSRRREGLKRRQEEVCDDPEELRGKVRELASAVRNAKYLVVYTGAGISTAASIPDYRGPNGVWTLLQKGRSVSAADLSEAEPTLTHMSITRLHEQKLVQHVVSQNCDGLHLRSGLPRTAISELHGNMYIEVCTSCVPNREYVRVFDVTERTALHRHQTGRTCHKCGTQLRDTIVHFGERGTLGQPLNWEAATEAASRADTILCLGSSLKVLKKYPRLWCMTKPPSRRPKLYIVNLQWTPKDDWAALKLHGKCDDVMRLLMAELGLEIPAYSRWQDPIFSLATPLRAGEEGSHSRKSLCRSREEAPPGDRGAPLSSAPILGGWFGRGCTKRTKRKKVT

[5] = target: T2, NAD-dependent protein deacetylase sirtuin-2 (Homo sapiens); test: Binding affinity to SIRT2 (unknown origin) assessed as increase in fluorescence intensity at 2.5 uM measured at 5 mins interval for 1 hr in presence of NAD+ by fluorometric method relative to control; in short: as §2
[6] = target: T5, NAD-dependent protein lipoamidase sirtuin-4, mitochondrial (Homo sapiens) (UniProt Q9Y6E7); test: Binding affinity to SIRT4 (unknown origin) assessed as increase in fluorescence intensity at 2.5 uM measured at 5 mins interval for 1 hr in presence of NAD+ by fluorometric method relative to control; in short: as §2
T5 sequence (whole entry): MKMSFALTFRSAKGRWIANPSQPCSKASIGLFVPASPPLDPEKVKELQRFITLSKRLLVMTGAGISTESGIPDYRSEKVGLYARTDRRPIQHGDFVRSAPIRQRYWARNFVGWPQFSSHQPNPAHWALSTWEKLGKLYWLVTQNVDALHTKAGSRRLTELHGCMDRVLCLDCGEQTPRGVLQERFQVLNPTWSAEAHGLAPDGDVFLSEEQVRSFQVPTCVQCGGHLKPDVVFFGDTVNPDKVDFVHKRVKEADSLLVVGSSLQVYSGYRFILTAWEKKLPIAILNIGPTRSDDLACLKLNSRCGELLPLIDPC

[7] = target: T6, NAD-dependent protein deacetylase sirtuin-3, mitochondrial (Homo sapiens) (UniProt Q9NTG7); test: Binding affinity to SIRT3 (unknown origin) assessed as increase in fluorescence intensity at 2.5 uM measured at 5 mins interval for 1 hr in presence of NAD+ by fluorometric method relative to control; in short: as §2
T6 sequence (whole entry): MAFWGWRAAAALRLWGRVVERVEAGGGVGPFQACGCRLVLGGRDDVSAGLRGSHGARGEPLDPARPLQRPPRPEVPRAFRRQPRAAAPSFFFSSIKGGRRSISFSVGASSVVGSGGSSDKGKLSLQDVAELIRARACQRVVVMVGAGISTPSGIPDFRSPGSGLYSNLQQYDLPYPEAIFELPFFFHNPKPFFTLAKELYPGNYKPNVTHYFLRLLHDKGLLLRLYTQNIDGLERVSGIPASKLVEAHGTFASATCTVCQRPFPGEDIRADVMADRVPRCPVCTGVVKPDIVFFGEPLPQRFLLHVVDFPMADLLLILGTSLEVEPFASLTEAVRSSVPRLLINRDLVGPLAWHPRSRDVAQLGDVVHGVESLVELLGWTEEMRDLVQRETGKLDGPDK

[8] = target: NAD-dependent protein deacylase sirtuin-5, mitochondrial (Homo sapiens) (UniProt Q9NXA8); test: Binding affinity to SIRT5 (unknown origin) assessed as increase in fluorescence intensity at 2.5 uM measured at 5 mins interval for 1 hr in presence of NAD+ by fluorometric method relative to control; in short: as §2
Sequence of NAD-dependent protein deacylase sirtuin-5, mitochondrial (Homo sapiens) (Q9NXA8 37-310 limits assumed): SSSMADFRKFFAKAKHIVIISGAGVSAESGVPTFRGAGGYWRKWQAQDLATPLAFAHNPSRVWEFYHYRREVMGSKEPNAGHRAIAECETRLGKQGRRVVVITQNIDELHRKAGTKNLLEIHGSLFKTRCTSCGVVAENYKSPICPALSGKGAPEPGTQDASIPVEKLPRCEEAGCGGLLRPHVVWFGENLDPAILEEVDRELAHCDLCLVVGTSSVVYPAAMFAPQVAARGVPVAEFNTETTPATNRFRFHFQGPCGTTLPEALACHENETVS

[9] = target: NAD-dependent protein deacylase sirtuin-6 (Homo sapiens) (UniProt Q8N6T7); test: Binding affinity to SIRT6 (unknown origin) assessed as increase in fluorescence intensity at 2.5 uM measured at 5 mins interval for 1 hr in presence of NAD+ by fluorometric method relative to control; in short: as §2
Target sequence in this assay (Q8N6T7 whole entry): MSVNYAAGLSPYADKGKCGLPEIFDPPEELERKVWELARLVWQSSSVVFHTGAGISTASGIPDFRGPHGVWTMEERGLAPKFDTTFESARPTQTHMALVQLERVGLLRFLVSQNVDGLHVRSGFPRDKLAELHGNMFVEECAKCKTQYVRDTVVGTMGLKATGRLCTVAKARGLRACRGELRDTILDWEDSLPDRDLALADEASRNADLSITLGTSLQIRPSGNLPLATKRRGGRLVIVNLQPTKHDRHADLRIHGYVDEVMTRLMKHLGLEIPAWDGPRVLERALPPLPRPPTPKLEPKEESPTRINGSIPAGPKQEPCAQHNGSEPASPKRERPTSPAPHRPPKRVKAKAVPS

[10] = target: T2, NAD-dependent protein deacetylase sirtuin-2 (Homo sapiens); test: Binding affinity to SIRT2 (unknown origin) assessed as increase in fluorescence intensity at 2.92 to 8.75 nM measured at 5 mins interval for 4 hrs in presence of NAD+ by fluorometric method; details: dose 2.92-8.75 nM
[11] = target: T2, NAD-dependent protein deacetylase sirtuin-2 (Homo sapiens); test: Binding affinity to SIRT2 (unknown origin) assessed as increase in fluorescence intensity measured at 5 mins interval for 1 hr in presence of NAD+ by fluorometric method
[12] = target: NAD-dependent protein deacylase sirtuin-6 (Homo sapiens) (UniProt Q8N6T7); test: Inhibition of 5-[[(1r,4r)-4-[[(1S)-4-amino-1-[[(1S,2R)-1-[[(1S)-2-[[(1S)-1-[[(1S)-1-[[(1S)-2-[[(1S,2R)-1-[[2-(carboxymethylamino)-2-oxoethyl]carbamoyl]-2-hydroxypropyl]amino]-1-(hydroxymethyl)-2-oxoethyl]carbamoyl]-5-[3-[N-methyl-4-[(4-nitrophenyl)azo]anilino]propanoylamino]pentyl]carbamoyl]-4-guanidinobutyl]amino]-1-methyl-2-oxoethyl]carbamoyl]-2-hydroxypropyl]carbamoyl]-4-oxobutyl]carbamoyl]cycl …
Target sequence in this assay (Q8N6T7 whole entry, looked up): as the sequence (Q8N6T7 whole entry) above

fold change (FC) [3] | fold change (FC) [4] | fold change (FC) [5] | fold change (FC) [6] | fold change (FC) [8] | fold change (FC) [9] | Structure (SMILES) | further results
5.85 | 1.05 | 6.97 | 1.25 | 1.15 | 1.19 | CC[C@H](C)[C@H](NC(=O)[C@H](CCCNC(=N)N)NC(=O)[C@H](Cc1ccc(O)cc1)NC(=O)[C@H](CC(=O)O)NC(=O)[C@H]1CC[C@H](NC(=S)Nc2ccc(-c3c4ccc(=O)cc-4oc4cc(O)ccc34)c(C(=O)O)c2)CC1)C(=O)N[C@@H](CCCCNC(=O)CCN(C)c1ccc(/N=N/c2ccc([N+](=O)[O-])cc2)cc1)C(=O)N[C@@H](CCCNC(=N)N)C(=O)N[C@@H](Cc1ccc(O)cc1)C(=O)N[C@@H](Cc1c[nH]cn1)C(=O)N[C@H](C(N)=O)[C@@H](C)O (X1-[Achc(trans-4)]DYRIK(X2)RYHT-NH2) | fold change (FC) [7]: 26.7
8.86 | 0.99 | 5.64 | 1.2 | 1.05 | 3.36 | CN(CCC(=O)NCCCC[C@H](NC(=O)[C@H](Cc1ccccc1)NC(=O)[C@H](CO)NC(=O)[C@H](CCCCN)NC(=O)[C@H](CCCCN)NC(=O)[C@H]1CC[C@H](NC(=S)Nc2ccc(-c3c4ccc(=O)cc-4oc4cc(O)ccc34)c(C(=O)O)c2)CC1)C(=O)N[C@@H](CCC(=O)O)C(=O)N[C@@H](CCCNC(=N)N)C(=O)N[C@@H](CO)C(=O)N[C@@H](CO)C(N)=O)c1ccc(/N=N/c2ccc([N+](=O)[O-])cc2)cc1 (X1-[Achc(trans-4)]KKSFK(X2)ERSS-NH2) | fold change (FC) [7]: 26.2

Continued, compound first:

Structure (SMILES) | fold change (FC) [3] | fold change (FC) [4] | fold change (FC) [5] | fold change (FC) [6] | fold change (FC) [8] | fold change (FC) [9] | further results
CC[C@H](C)[C@H](NC(=O)[C@H](CCCNC(=N)N)NC(C)=O)C(=O)N[C@@H](CCCCNC(=O)Cc1ccc(/N=N/c2ccc(O)cc2)cc1)C(=O)N[C@@H](CCCNC(=N)N)C(=O)N[C@@H](Cc1ccc(O)cc1)C(N)=O (Ac-RIK(X5)RY-NH2) | – | – | – | – | – | – | IC50 [1]: 7 nM
C=C(C)Cn1c(NCCO)nc2c1c(=O)[nH]c(=O)n2C | – | – | – | – | – | – | inhibition [2]: > 35%
O=C1CCCCC1C1(O)C(=O)Nc2ccccc21 (stereo unspecified) | – | – | – | – | – | – | inhibition [2]: > 35%
C[C@H](NC(=O)CNC(=O)CNC(=O)[C@H](CCCCN)NC(=O)[C@H]1CC[C@H](NC(=S)Nc2ccc(-c3c4ccc(=O)cc-4oc4cc(O)ccc34)c(C(=O)O)c2)CC1)C(=O)N[C@@H](CCCCNC(=O)CCCc1ccc(/N=N/c2ccc(N(C)C)cc2)cc1)C(=O)N[C@@H](CCCNC(=N)N)C(=O)N[C@@H](Cc1c[nH]cn1)C(=O)N[C@@H](CCCNC(=N)N)C(=O)N[C@@H](CCCCN)C(N)=O | 14.2 | 1 | 12 | 1.11 | 1.06 | 2.21 | Activity [10]: Active; Activity [11]: Dose-dependent effect
CCCCCCCCCCCCCC(=S)NCCCC[C@H](NC(=O)[C@@H](NC(=O)[C@H](CCCNC(=N)N)NC(C)=O)[C@@H](C)CC)C(=O)N[C@@H](CCCNC(=N)N)C(=O)N[C@@H](Cc1ccc(O)cc1)C(N)=O (Ac-RI[Lys(thiomyristoyl)]RY-NH2) | – | – | – | – | – | – | IC50 [12]: 100 nM
